H69AR inhibit = blocks growth of human H69AR lung tumor cells; H69AR lung tumor viability, ATP luminescence, 72 h; stronger effect = lower value; viability, % at 10 µM; 85,000 compounds, 6% hits; AID 598;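 active = viability at or below 40%; inactive = viability above 40%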;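 note: multidrug resistant small cell line overexpressing MRP-1 efflux transporter; 100% = mean luminescence of untreated control wells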
Fibroblast inh = blocks proliferation of human lung fibroblasts; viability, % at 10 µM; 85,000 compounds, 1.1% hits; LL 47 human lung fibroblast viability, ATP luminescence; stronger effect = lower value;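 active = viability at or below 50% in the single dose screen; inactive = viability above 50%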;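 note: compound exposure lasted 72 h before the ATP readout; 100% = median luminescence of untreated cell-only wells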
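Signal: luminescent ATP detection, CellTiter-Glo; assay system: LL 47 human lung fibroblasts; input: 1,150 cells/well; incubation: overnight cell rest, 72 h compound treatment at 37 °C; measure: % viability versus median cells-only luminescence; medium: IMEM growth medium with 15% fetal bovine serum; dosing: compound addition at 0.1% DMSO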
HUVEC prolif 384 = human endothelial cell proliferation inhibition. viability, % at 10 µM (by protocol). HUVEC proliferation, CellTiter-Glo luminescence, 72 h; stronger effect = lower value. 86,000 compounds, 1.1% hits;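 active = viability at or below 30%; inactive = viability above 30%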;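 note: 100% = median luminescence of DMSO-only cell control wells on each plate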
HCT116 bCat-KO = beta-catenin-lacking colon tumor cell growth suppression; 140,000 compounds, 1.5% hits; viability, % at 10 µM; HCT116 beta-catenin knockout viability, CellTiter-Glo, 60 h; stronger effect = lower value;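 active = viability at or under a set limit, the compound median less 4 SD, cut at about 6% in these data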;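 note: 0% = Hyamine 1622 control at 20 µM and 100% = untreated cell control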
HCT116 PTEN-null = suppresses growth of cells with PTEN deletion. HCT116 PTEN-null viability, CellTiter-Glo, 60 h; stronger effect = lower value. viability, % at 10 µM. 140,000 compounds, 1.2% hits. AID 827;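 active = viability at or below a set limit, 4 SD under the median of all tested compounds, cut at about 3.7% in these data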;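 note: PTEN knockout HCT116 line with beta catenin targeted HCT116 as companion control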
The depositor's hits bear a star; . = not tested or not shown. Only a selection was taken, and hits are over-represented in it overall.

SMILES	H69AR inhibit	Fibroblast inh	HUVEC prolif 384	HCT116 bCat-KO	HCT116 PTEN-null
COc1ccc(CC(=O)Nc2cccc(S(=O)(=O)N3CCCCCC3)c2)cc1OC	.	.	.	22	25
CCSc1nnc(NC(=O)NC(CC)(C(F)(F)F)C(F)(F)F)s1	14*	63	45	26	29
Cc1ccc(-c2c[n+](Cc3ccc(Cl)c(Cl)c3)c3n2CCC3)cc1	.	.	.	94	100
O=[N+]([O-])c1ccc(/C=N/Nc2nc(N3CCCC3)nc(N3CCCC3)n2)o1	26*	87	6.8*	65	44
O=C(C1COc2ccccc2O1)N1CCN(c2ccccc2)CC1 (stereo unspecified)	101	96	106	99	94
Cc1cc(C)nc(SCc2ccc(C(=O)NNC(=O)Nc3cccc(Cl)c3)cc2)n1	.	.	.	76	67
CCCCn1c(CN2CCN(c3cccc(Cl)c3)CC2)nc2c1c(=O)[nH]c(=O)n2C	19*	49*	51	18	24
O=C(CN1CCN(c2ccccc2O)CC1)Nc1ccc2c(c1)CCC2	.	.	.	81	89
CCCn1c(CNc2ccccc2O)nc2ccccc21	27*	101	100	53	48
CCOC(=O)N1CCN(C(=O)c2cc(-c3ccc(OCC)cc3)nc3ccccc23)CC1	16*	53	48	18	15
CCNc1nc(SCCOc2ccc(C)cc2)nc(N(C)C)n1	31*	85	97	74	66
CN(CC(=O)Nc1cccc(F)c1)C(=O)CCCc1cccs1	.	.	.	93	97
Cc1cccc(-n2nnnc2SC(C)C(=O)NCCC2=CCCCC2)c1 (stereo unspecified)	35*	95	103	72	84
CN(C)CCCN1C(=O)C(=O)/C(=C(/O)c2ccc(S(=O)(=O)N(C)C)cc2)C1c1ccncc1 (stereo unspecified)	104	107	95	.	.
CC(C)(C)/C(O)=C/c1nc2ccccc2[nH]c1=O	.	.	.	94	100
Cc1ccc(-c2nn(-c3ccccc3)cc2/C=N/NC(=O)c2ccc(Br)o2)cc1	.	.	.	4.2*	4
COc1ccc(C2CC(c3cccs3)=Nc3ccccc3S2)cc1 (stereo unspecified)	17*	89	77	26	24
O=c1c2ccccc2nc2n1C(CSc1ccc(Br)cc1)CN2 (stereo unspecified)	.	.	.	75	76
CCOC(=O)Cc1c(C)nc2c(-c3ccccc3)c(-c3ccccc3)[nH]n2c1=O	32*	92	75	72	68
Cc1ccc(-c2nc(N)sc2CC(=O)OCC(=O)NCC2CCCO2)cc1 (stereo unspecified)	.	.	.	99	94
N#Cc1ccccc1Cn1c(=O)n(CCCC(=O)NCc2ccc3c(c2)OCO3)c(=O)c2ccccc21	40*	69	59	64	73
O=C(/C(C=Nc1ccc(F)cc1)=C(/O)c1ccco1)C(F)(F)F	.	.	.	95	98
COc1ccc(Oc2c(Cl)cnn(-c3ccc(C)cc3)c2=O)cc1	.	.	.	5.5*	15
COc1ccc(-c2onc(C)c2-c2ccccc2)c(O)c1	31*	95	85	50	52
COc1cccc(C(=O)N/N=C(/CCC(=O)O)c2ccccc2)c1	.	.	.	107	103
SMILES	H69AR inhibit	Fibroblast inh	HUVEC prolif 384	HCT116 bCat-KO	HCT116 PTEN-null
FC(F)C(F)(F)C(F)(F)C(F)(F)c1cc(-c2ccccc2)n[nH]1	30*	82	14*	81	78
CCOC(=O)CNS(=O)(=O)c1cc(-c2nnc(Nc3ccc4c(c3)OCO4)c3ccccc23)ccc1C	.	.	.	3.6*	3.5*
CCC1CCCCN1C(=O)CSc1nnc(-c2c[nH]c3ccccc23)o1 (stereo unspecified)	35*	93	108	75	80
CC(=O)c1c(C)[nH]c(C(=O)CSc2nnc(-c3ccccc3)n2Cc2ccc3c(c2)OCO3)c1C	20*	82	13*	111	100
CC(C)(C)c1cc(C(c2cccnc2)N2CCN(CCO)CC2)cc(C(C)(C)C)c1O (stereo unspecified)	2.2*	2.8*	2.2*	1.7*	1.7*
O=C(Cn1c2ccccc2c(=O)c2ccccc21)N/N=C/c1cc([N+](=O)[O-])ccc1N1CCCCCC1	.	.	.	11	10
FC(F)(F)c1ccc(N2CCN(c3ncnc4c3nnn4Cc3ccccc3)CC2)nc1	40*	95	57	85	96
COC(=O)c1ccc(Cl)c(NC(=O)CN(c2ccccc2)S(=O)(=O)c2ccc(OC)cc2)c1	.	.	.	77	74
COc1ccccc1-n1c(CNC(=O)c2ccco2)nnc1SCC(=O)Nc1nccs1	33*	95	71	86	84
CC(C)Cn1c(=O)c2ccccc2n2c(SCC(=O)N3c4ccccc4CC3C)nnc12 (stereo unspecified)	.	.	.	87	88
c1ccc(CN2c3ccccc3-c3nc4ccccc4n3C2c2ccccn2)cc1 (stereo unspecified)	32*	80	74	69	59
C#CCOC(=O)Nc1ccc(=O)n(Cc2c(Cl)cccc2Cl)c1	.	.	.	91	86
CCOC(=O)C1CCN(c2nc(-c3ccccc3)nc3c2oc2ccccc23)CC1	63	97	85	95	86
Cc1ccc2nc(NC(=O)C3CCCN(S(=O)(=O)c4cccnc4)C3)sc2c1 (stereo unspecified)	28*	109	100	80	76
N#Cc1c(-n2ccnc2)cccc1-n1ccnc1	.	.	.	96	90
Cc1ccc(S(=O)(=O)/N=C(/c2ccc(F)cc2)N2CCCCC2)cc1	.	.	.	84	89
CC(=O)C1=C(c2ccc(Br)cc2)C(=O)c2ccccc2C1=O	.	.	.	1.6*	1.4*
COc1ccc(CCN2C(=O)CN(Cc3ccccc3)CC2=O)cc1OC	.	.	.	57	0.1*
Cc1ccccc1OCC(=O)OCC(=O)NCc1cccs1	.	.	.	107	91
COc1ccc(C2CCCN2C(=O)Nc2ccc(Cl)cc2)cc1OC (stereo unspecified)	86	100	110	90	82
COC(=O)CSc1nc2cc(C)ccc2cc1C#N	78	.	81	85	81
CCOC(=O)c1cnc(SCC(=O)Nc2ccc(N3CCOCC3)c(Cl)c2)nc1N	94	103	113	86	80
COC(=O)/C=C1\C(=O)N(c2nc3ccccc3s2)C(=S)N1c1ccc(F)cc1	46	50*	64	50	58
COc1cc(OC)c(C#N)c(S(=O)(=O)Cc2ccccc2)c1	77	92	95	97	93
COc1ccc(C(=O)/C=C/c2ccc(OC)c(CN3CCOCC3)c2)cc1	.	.	.	12	14
Cc1ccc(C(=O)OCn2ncc(Cl)c(Cl)c2=O)cc1	.	.	.	1.0*	1.2*
OC(CNCc1ccco1)Cn1c2ccc(Br)cc2c2cc(Br)ccc21 (stereo unspecified)	.	.	.	2.1*	1.7*
O=S(=O)(c1ccccc1)N(CC(O)Cn1c2ccccc2c2ccccc21)c1ccccc1 (stereo unspecified)	.	.	.	16	17

From PubChem BioAssay
